# PubChem BioAssay AID623961 (The Scripps Research Institute Molecular Screening Center, 2012)
# Several values for one entry are separate records, joined by “and”; a condition that tells them apart may be missing. Equal values may be shown once. Activity calls are given as the source filed them.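 Rule for the calls: active = mean cell viability below 80%; inactive = the rest.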
# Tested on: Huh-7.5 Rluc-replicon viability, CellTiter-Glo ATP, 72 h
# Assay: cytotoxicity in HCV replicon hepatoma cells, late-stage follow-up, cytotoxicity control for HCV NS3 helicase inhibitor project, cell-based, luminescence (AID 623961)
# Details: at 10 µM; active compounds read low
# How it was run: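 System: Huh-7.5 human hepatoma cells harboring HCV Renilla luciferase replicon / Compound dosing: 10 µM single concentration, 0.5% DMSO / Schedule: cell attachment 4-5 h, compound exposure 72 h at 37 °C, 5% CO2 / Technique: ATP luminescence after 30 min lysis at 23 °C / Read-out: mean % viability / Buffer or medium: fresh growth medium at readout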
row,SMILES,viability
1,Cc1ccc2nc(-c3ccc4nc(-c5ccc(NC(=O)c6c(F)cccc6C(F)(F)F)cc5)sc4c3)sc2c1S(=O)(=O)O,122% (inactive)
2,Cc1ccc2nc(-c3ccc4nc(-c5ccc(NC(=O)c6ccc(C(F)(F)F)c(F)c6)cc5)sc4c3)sc2c1S(=O)(=O)O,129% (inactive)
3,COc1ccc(S(=O)(=O)Nc2ccc(-c3nc4ccc(-c5nc6ccc(C)c(S(=O)(=O)O)c6s5)cc4s3)cc2)cc1,75%
4,Cc1ccc2nc(-c3ccc4nc(-c5ccc(NC(=O)c6ccc(Br)cc6)cc5)sc4c3)sc2c1S(=O)(=O)O,113% (inactive)
5,O=C(CCCCCCC(=O)Nc1ccc(-c2nc3ccccc3[nH]2)cc1)Nc1ccc(-c2nc3ccccc3[nH]2)cc1,31%
6,Cc1ccc2nc(-c3ccc4nc(-c5ccc(NS(=O)(=O)c6ccc(C(F)(F)F)cc6)cc5)sc4c3)sc2c1S(=O)(=O)O,101% (inactive)
7,Cc1ccc2nc(-c3ccc4nc(-c5ccc(NC(=O)c6ccc7nc(-c8ccc(N)cc8)sc7c6)cc5)sc4c3)sc2c1S(=O)(=O)O,85% (inactive)
8,NS(=O)(=O)c1ccc2nc(NC(=O)c3ccc4ncsc4c3)sc2c1,94% (inactive)
9,Cc1ccc2nc(-c3ccc(NC(=O)c4ccc(NC(=O)c5ccc(N)cc5)cc4)cc3)sc2c1S(=O)(=O)O,112% (inactive)
10,Cc1ccc2nc(-c3ccc4nc(-c5ccc(NC(=O)c6ccc7ccccc7c6)cc5)sc4c3)sc2c1S(=O)(=O)O,87% (inactive) and 99% (inactive)
11,Cc1ccc2nc(-c3ccc(NC(=O)c4ccc(N)cc4)cc3)sc2c1S(=O)(=O)O,103% (inactive)
12,Cc1ccc2nc(-c3ccc4nc(-c5ccc(NCc6ccccc6)cc5)sc4c3)sc2c1S(=O)(=O)O,109% (inactive)
13,Cc1ccc2nc(-c3ccc4nc(-c5ccc(NC(=O)c6cccc(C(F)(F)F)c6)cc5)sc4c3)sc2c1S(=O)(=O)O,121% (inactive)
14,Cc1ccc2nc(-c3ccc4nc(-c5ccc(N)cc5)sc4c3)sc2c1S(=O)(=O)O,85% (inactive) and 105% (inactive) and 95% (inactive)
15,Cc1cc2sc(-c3ccc4nc(-c5ccc(N)cc5)sc4c3)nc2cc1S(=O)(=O)O,87% (inactive)
16,COc1cccc2c(=O)c3cc(Cl)cc(C(=O)Nc4cc(Cl)ccn4)c3[nH]c12,79%
17,Cc1ccc2nc(-c3ccc4nc(-c5ccc(NC(=O)c6cccc(Cl)c6)cc5)sc4c3)sc2c1S(=O)(=O)O,112% (inactive)
18,Cc1ccc2nc(-c3ccc4nc(-c5ccc(N(C)C(=O)c6ccc7ccccc7c6)cc5)sc4c3)sc2c1S(=O)(=O)O,101% (inactive)
19,CN1CCN(Cc2cc(CN3CCN(C)CC3)c(O)c(=O)c(CN3CCN(C)CC3)c2)CC1,69%
20,Cc1ccc2nc(-c3ccc4nc(-c5ccc(NC(=O)c6ccc(Cl)c(Cl)c6)cc5)sc4c3)sc2c1S(=O)(=O)O,114% (inactive)
21,Cc1cc2sc(-c3ccc(N)cc3)nc2cc1S(=O)(=O)O,88% (inactive)
22,Cc1ccc2nc(-c3ccc(NC(=O)c4ccc(NS(=O)(=O)c5ccccc5)cc4)cc3)sc2c1S(=O)(=O)O,119% (inactive)
23,Cc1ccc2nc(-c3ccc4nc(-c5ccc(NC(=O)c6ccc(C(F)(F)F)cc6)cc5)sc4c3)sc2c1S(=O)(=O)O,90% (inactive)
24,Cc1ccc2nc(-c3ccc(NC(=S)Nc4ccccc4Br)cc3)sc2c1,39%

row,SMILES,viability
1,Cc1ccc2nc(-c3ccc4nc(-c5ccc(NC(=O)c6cccc(C(F)(F)F)c6F)cc5)sc4c3)sc2c1S(=O)(=O)O,122% (inactive)
2,Cc1ccc2nc(-c3ccc4nc(-c5ccc(NC(=O)c6ccncc6)cc5)sc4c3)sc2c1S(=O)(=O)O,117% (inactive)
3,COC(=O)c1ccc(C(=O)Nc2ccc(-c3nc4ccc(-c5nc6ccc(C)c(S(=O)(=O)O)c6s5)cc4s3)cc2)cc1,101% (inactive)
4,Cc1ccc2nc(-c3ccc4nc(-c5ccc6nc(-c7ccc(N)cc7)sc6c5)sc4c3)sc2c1S(=O)(=O)O,91% (inactive)
5,CCOc1ccc2c(NNC(=O)c3cnccn3)c3c(nc2c1)CCCC3,31%
6,Cc1ccc2nc(-c3ccc4nc(-c5ccc(NC(=O)c6cc(C(F)(F)F)ccc6F)cc5)sc4c3)sc2c1S(=O)(=O)O,132% (inactive)
7,Cc1ccc2nc(-c3ccc4nc(-c5ccc(NC(=O)c6ccc7ncoc7c6)cc5)sc4c3)sc2c1S(=O)(=O)O,114% (inactive)
8,Cc1ccc(NC(=O)Nc2ccc(-c3nc4ccc(-c5nc6ccc(C)c(S(=O)(=O)O)c6s5)cc4s3)cc2)cc1,93% (inactive)
9,COc1ccc(NC(=O)Nc2ccc(-c3nc4ccc(-c5nc6ccc(C)c(S(=O)(=O)O)c6s5)cc4s3)cc2)cc1,99% (inactive)
10,Cc1ccc2nc(-c3ccc4nc(-c5ccc(NC(=O)c6cccnc6)cc5)sc4c3)sc2c1S(=O)(=O)O,113% (inactive)
11,CCN(CC)c1ccc(-c2nc3ccc(-c4nc5ccc(C)c(S(=O)(=O)O)c5s4)cc3s2)cc1,96% (inactive)
12,Cc1ccc2nc(-c3ccc4nc(-c5ccc6nc(-c7ccc(N)cc7)sc6c5)sc4c3)sc2c1S(=O)(=O)O (tested in a mixture with another compound),98% (inactive)
13,Cc1ccc2nc(-c3ccc4nc(-c5ccc(NC(=O)c6ccc(NC(=O)OCC7c8ccccc8-c8ccccc87)cc6)cc5)sc4c3)sc2c1S(=O)(=O)O,92% (inactive)
14,Cc1ccc2nc(-c3ccc4nc(-c5ccc(NC(=O)c6ccc7nc(-c8ccc(NC(=O)OCC9c%10ccccc%10-c%10ccccc%109)cc8)sc7c6)cc5)sc4c3)sc2c1S(=O)(=O)O,90% (inactive) and 95% (inactive)
15,Cc1ccc(C(=O)Nc2ccc(-c3nc4ccc(-c5nc6ccc(C)c(S(=O)(=O)O)c6s5)cc4s3)cc2)cc1,87% (inactive)
16,Cc1ccc2nc(-c3ccc4nc(-c5ccc(NC(=O)Nc6ccc(C(F)(F)F)cc6)cc5)sc4c3)sc2c1S(=O)(=O)O,99% (inactive)
17,COc1ccc2sc(NC(=O)c3ccc4ncsc4c3)nc2c1,50%
18,Cc1ccc2nc(-c3ccc4nc(-c5ccc(NC(=O)c6ccc(N)cc6)cc5)sc4c3)sc2c1S(=O)(=O)O,93% (inactive)
19,Cc1ccc2nc(-c3ccc4nc(-c5ccc(NC(=O)Nc6ccccc6)cc5)sc4c3)sc2c1S(=O)(=O)O,108% (inactive)
20,Cc1ccc2nc(-c3ccc(NC(=O)c4ccc(NC(=O)OCC5c6ccccc6-c6ccccc65)cc4)cc3)sc2c1S(=O)(=O)O,108% (inactive)
21,CC(=O)Nc1ccc(-c2nc3ccc(-c4nc5ccc(C)c(S(=O)(=O)O)c5s4)cc3s2)cc1,102% (inactive)
22,O=C(Nc1nc2ccc(Br)cc2s1)c1ccc2ncsc2c1,89% (inactive)
23,Cc1ccc2nc(-c3ccc4nc(-c5ccc(NC(=O)c6ccc(C(C)(C)C)cc6)cc5)sc4c3)sc2c1S(=O)(=O)O,87% (inactive)
24,Cc1ccc2nc(-c3ccc4nc(-c5ccc(NC(=O)c6cc(F)ccc6C(F)(F)F)cc5)sc4c3)sc2c1S(=O)(=O)O,118% (inactive)

row,SMILES,viability
1,Cc1ccc2nc(-c3ccc(NC(=O)c4ccc(NC(=O)c5ccc(C(F)(F)F)cc5)cc4)cc3)sc2c1S(=O)(=O)O,97% (inactive)
2,CCOc1ccc2nc(NC(=O)c3ccc4ncsc4c3)sc2c1,3%
3,Cc1ccc2nc(-c3ccc4nc(-c5ccc6nc(-c7ccc8nc(-c9ccc(N)cc9)sc8c7)sc6c5)sc4c3)sc2c1S(=O)(=O)O,94% (inactive) and 83% (inactive)
4,Cc1ccc2nc(-c3ccc4nc(-c5ccc(NC(=O)Nc6ccc(F)cc6)cc5)sc4c3)sc2c1S(=O)(=O)O,93% (inactive)
5,Cc1ccc2nc(-c3ccc4nc(-c5ccc(NC(=S)Nc6ccccc6)cc5)sc4c3)sc2c1S(=O)(=O)O,98% (inactive)
6,Cc1ccc2nc(-c3ccc(NC(=O)c4ccc(NC(=O)Nc5ccccc5)cc4)cc3)sc2c1S(=O)(=O)O,113% (inactive)
7,Cc1ccc2nc(-c3ccc(NC(=O)c4ccc(C(F)(F)F)cc4)cc3)sc2c1S(=O)(=O)O,102% (inactive)
8,Cc1cc(C(O)(c2ccc(Nc3ccccc3)cc2)c2ccc(Nc3ccc(S(=O)(=O)O)cc3)cc2)ccc1N (stereo not given),73%
9,Cc1ccc2nc(-c3ccc(NC(=O)c4ccc(NC(=O)c5ccccc5)cc4)cc3)sc2c1S(=O)(=O)O,115% (inactive)
10,Cc1ccc2nc(-c3ccc4nc(NC(=O)c5ccc6ncoc6c5)sc4c3)sc2c1,28%
11,O=C(Nc1ccc(-c2nc3ccccc3[nH]2)cc1)c1ccc2ncsc2c1,96% (inactive)
12,Cc1ccc2nc(-c3ccc(NC(=O)c4ccc(NC(=O)c5ccc(NC(=O)OCC6c7ccccc7-c7ccccc76)cc5)cc4)cc3)sc2c1S(=O)(=O)O,113% (inactive)
13,Cc1ccc2nc(-c3ccc4nc(-c5ccc(NC(=O)c6ccccc6)cc5)sc4c3)sc2c1S(=O)(=O)O,88% (inactive)
14,Cc1ccc2nc(-c3ccc4nc(-c5ccc(NC(=O)c6cccc7ccccc67)cc5)sc4c3)sc2c1S(=O)(=O)O,103% (inactive)
15,Cc1ccc2nc(-c3ccc4nc(-c5ccc(NC(=O)c6ccccc6C(F)(F)F)cc5)sc4c3)sc2c1S(=O)(=O)O,112% (inactive)
16,Cc1ccc2nc(-c3ccc4nc(-c5ccc(NC(=O)Nc6ccc(Cl)cc6)cc5)sc4c3)sc2c1S(=O)(=O)O,98% (inactive)
17,Cc1ccc2nc(-c3ccc(NC(=O)c4ccc(NC(=S)Nc5ccccc5)cc4)cc3)sc2c1S(=O)(=O)O,106% (inactive)
18,Cc1ccc2nc(-c3ccc4nc(-c5ccc(NC(=O)c6cc(C(F)(F)F)cc(C(F)(F)F)c6)cc5)sc4c3)sc2c1S(=O)(=O)O,122% (inactive)
19,Cc1ccc2c(sc(-c3ccc4c(c3)sc(-c3ccc5c(c3)sc(-c3ccc(N(C)C)cc3)[n+]5C)[n+]4C)[n+]2C)c1S(=O)(=O)O (tested in a mixture with another compound),83% (inactive)
20,CS(=O)(=O)c1ccc2nc(NC(=O)c3ccc4ncsc4c3)sc2c1,41%
21,Cc1ccc2nc(-c3ccc4nc(-c5ccc(NC(=O)c6ccc(N(C)C)cc6)cc5)sc4c3)sc2c1S(=O)(=O)O,94% (inactive)
22,Cc1ccc2nc(-c3ccc(N)cc3)sc2c1S(=O)(=O)O,104% (inactive)
